# How the values were obtained:
# [1] = target: T1, Alpha-1A adrenergic receptor (Rattus norvegicus, UniProt P43140); test: Antagonist activity at alpha1A adrenergic receptor in Wistar rat prostatic rat vas deferens assessed as inhibition of noradrenaline-induced contraction preincubated for 30 mins followed by noradrenaline addition measured after 45 mins in presence of cocaine hydrochloride; type: functional; settings: read-out: pA2 (converted)
# T1 sequence (P43140 whole entry): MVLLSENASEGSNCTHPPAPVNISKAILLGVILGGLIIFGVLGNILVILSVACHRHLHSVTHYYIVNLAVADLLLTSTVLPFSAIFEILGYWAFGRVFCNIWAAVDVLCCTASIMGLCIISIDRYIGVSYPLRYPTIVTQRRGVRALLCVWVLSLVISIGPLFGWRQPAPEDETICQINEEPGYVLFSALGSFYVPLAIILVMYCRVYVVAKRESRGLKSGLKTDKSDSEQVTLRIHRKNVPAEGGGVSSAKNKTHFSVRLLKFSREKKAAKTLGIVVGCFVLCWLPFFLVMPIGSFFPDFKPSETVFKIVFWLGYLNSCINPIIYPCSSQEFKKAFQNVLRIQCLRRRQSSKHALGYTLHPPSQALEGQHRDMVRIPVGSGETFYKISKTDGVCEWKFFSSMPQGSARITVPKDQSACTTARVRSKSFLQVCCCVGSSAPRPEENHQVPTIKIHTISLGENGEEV
# In short: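 Prostatic rat vas deferens, 2 cm portions, held at 0.35 g in Tyrode (pH 7.4, 37 °C, 95% O2/5% CO2). Cocaine 10 μM added 20 min before the agonist. Tissue equilibrated 45 min and primed twice with 10 μM noradrenaline. Isotonic cumulative noradrenaline curves were run before and after 30 min antagonist. pA2 came from Schild plots (≥3 concentrations); otherwise pKB (van Rossum). n ≥ 4.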
# [2] = target: T2, Alpha-1D adrenergic receptor (Rattus norvegicus, UniProt P23944); test: Antagonist activity at alpha1D adrenergic receptor in Wistar rat thoracic aorta assessed as inhibition of noradrenaline-induced contraction measured after 30 mins in presence of cocaine hydrochloride and beta-adrenoceptor blocker propranolol hydrochloride; type: functional; settings: read-out: pA2 (converted)
# T2 sequence (P23944 whole entry): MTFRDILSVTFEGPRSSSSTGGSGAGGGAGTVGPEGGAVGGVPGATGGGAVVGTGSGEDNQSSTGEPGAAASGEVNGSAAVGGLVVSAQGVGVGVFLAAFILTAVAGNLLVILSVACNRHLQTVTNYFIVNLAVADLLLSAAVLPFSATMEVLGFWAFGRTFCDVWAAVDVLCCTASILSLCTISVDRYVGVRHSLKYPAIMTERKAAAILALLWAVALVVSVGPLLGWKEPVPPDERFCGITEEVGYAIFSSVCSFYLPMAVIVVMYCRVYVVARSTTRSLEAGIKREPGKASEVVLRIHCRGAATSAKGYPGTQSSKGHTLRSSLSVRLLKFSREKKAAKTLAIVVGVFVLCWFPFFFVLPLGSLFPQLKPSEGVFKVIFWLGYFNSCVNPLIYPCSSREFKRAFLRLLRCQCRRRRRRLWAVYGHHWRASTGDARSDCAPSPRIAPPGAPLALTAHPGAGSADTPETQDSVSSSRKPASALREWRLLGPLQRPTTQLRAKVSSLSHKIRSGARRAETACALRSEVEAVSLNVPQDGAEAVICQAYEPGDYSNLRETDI
# In short: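 Helical thoracic aorta strips, endothelium removed (checked by loss of acetylcholine relaxation), in Krebs at 1 g, equilibrated ≥2 h. Isometric cumulative noradrenaline curves at 1 h intervals; the second served as control, the third followed 30 min antagonist.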
# [3] = organism: Rattus norvegicus; test: Selectivity ratio of compound effect for antagonism of alpha1B adrenergic receptor in Wistar rat spleen to compound effect for antagonism of alpha1D adrenergic receptor in Wistar rat thoracic aorta
# In short: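 Ratio taken as the antilog of the difference between rat tissue pA2 or pKB values for the two subtypes (vas deferens α1A, spleen α1B, aorta α1D organ-bath antagonism).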
# [4] = target: T3, Alpha-1A adrenergic receptor (Homo sapiens, UniProt P35348); test: Displacement of [3H]prazosin from human alpha1A adrenergic receptor expressed in CHO cell membranes after 30 mins by rapid filtration method
# T3 sequence (P35348 whole entry): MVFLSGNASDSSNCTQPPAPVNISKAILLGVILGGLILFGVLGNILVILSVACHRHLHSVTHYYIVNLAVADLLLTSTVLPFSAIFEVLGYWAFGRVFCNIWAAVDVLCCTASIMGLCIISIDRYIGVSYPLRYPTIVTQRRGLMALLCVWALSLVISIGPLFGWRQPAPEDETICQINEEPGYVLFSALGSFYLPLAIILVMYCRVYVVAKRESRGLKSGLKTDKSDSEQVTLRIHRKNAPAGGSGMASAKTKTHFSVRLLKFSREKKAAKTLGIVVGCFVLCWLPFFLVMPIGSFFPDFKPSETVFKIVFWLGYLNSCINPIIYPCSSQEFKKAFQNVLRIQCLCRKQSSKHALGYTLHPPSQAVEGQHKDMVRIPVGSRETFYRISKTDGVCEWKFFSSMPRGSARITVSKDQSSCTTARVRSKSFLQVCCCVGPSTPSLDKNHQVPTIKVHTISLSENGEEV
# In short: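 Membranes (30 μg protein) from CHO cells stably transfected with the human α1a, α1b or α1d receptor. Incubated 30 min at 25 °C in 50 mM Tris-HCl pH 7.4 with 0.1–0.4 nM [3H]prazosin and competitor 1 pM–10 μM. Nonspecific binding defined by 10 μM phentolamine. Stopped by rapid filtration through PEI-treated filters. IC50 converted to Ki by Cheng-Prusoff; pKi from 2–3 experiments in triplicate.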
# [5] = organism: Homo sapiens; test: Selectivity ratio of compound effect for displacement of [3H]prazosin from human alpha1D adrenergic receptor expressed in CHO cell membranes to compound effect for displacement of [3H]prazosin from human alpha1A adrenergic receptor expressed in CHO cell membranes
# In short: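 Ratio taken as the antilog of the difference between pKi values from [3H]prazosin displacement at human α1 subtypes expressed in CHO membranes.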
SMILES,Kb [1] [nM],Kb [2] [nM],Selectivity ratio [3],Ki [4] [nM],Selectivity ratio [5]
COc1cc2nc(N3CCN(C(C)=O)[C@@H]4CCCC[C@@H]43)nc(N)c2cc1OC,44.7,2.19,4,9.12,60
CCCCCC(=O)N1CCN(c2nc(N)c3cc(OC)c(OC)cc3n2)[C@@H]2CCCC[C@@H]21,–,155,15,5.75,2
COc1cc2nc(N3CCN(C(=O)Cc4ccc5ccccc5c4)[C@H]4CCCC[C@H]43)nc(N)c2cc1OC,–,135,15,17,8
CCCN(CCC)c1nc(N2CCN(C(=O)c3ccco3)[C@@H]3CCCC[C@@H]32)nc2cc(OC)c(OC)cc12,–,58.9,1,1.86,29
COc1cc2nc(N3CCN(C(=O)C(C)(C)C)[C@H]4CCCC[C@H]43)nc(N)c2cc1OC,–,141,26,6.61,1
COc1cc2nc(N3CCN(C(=O)OCc4ccccc4)[C@@H]4CCCC[C@@H]43)nc(N)c2cc1OC,16.2,0.525,0.3,0.501,13
COc1cc2nc(N3CCN(C(=O)OCc4ccccc4)[C@H]4CCCC[C@H]43)nc(N)c2cc1OC,776,240,141,5.5,1
COc1cc2nc(N3CCN(C(=O)COc4c(OC)cccc4C(C)C)[C@H]4CCCC[C@H]43)nc(N)c2cc1OC,151,58.9,0.3,0.871,2
COc1cc2nc(N3CCN(C(C)=O)[C@H]4CCCC[C@H]43)nc(N)c2cc1OC,3020,1700,562,224,2
"COc1cc2nc(N3CCN(C(=O)C4COc5ccccc5O4)[C@H]4CCCC[C@H]43)nc(N)c2cc1OC (single isomer, unassigned; (-)) [CYCLODOXAZOSIN]",200,–,32,–,–
CCCN(CCC)c1nc(N2CCN(C(=O)c3ccco3)[C@H]3CCCC[C@H]32)nc2cc(OC)c(OC)cc12,–,–,44,22.4,4
